Laboratory results reported in ChEMBL document CHEMBL2086235, “A novel thiazolidine compound induces caspase-9 dependent apoptosis in cancer cells” (Bioorg Med Chem, 2012).
The source made the active and inactive calls. No cut-off for these calls is given here.

How the values were obtained:
Format in all cases: functional, cell-based
[1] = tested on: Huh-7; assay: Growth inhibition of human HuH7 cells incubated for 48 hrs by Giemsa staining
How it was run: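 Cells grown overnight, compound added from DMSO solution, then incubated 48 h more. Attached cells stained with Giemsa and photographed; qualitative read-out.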

[2] = tested on: HCT-116; assay: Induction of cell death in human HCT116 cells at 2.5 to 40 uM incubated for 72 hrs by SRB assay
How it was run: (§1)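 Cells seeded and grown 24 h at 37 °C, then treated 72 h in triplicate. Fixed with cold 10% TCA 1 h at 4 °C, stained with 0.4% SRB in 1% acetic acid 10 min, washed in 1% acetic acid. Dye solubilized in 10 mM Tris base; absorbance read at 515 nm. Normalized to DMSO control and Tz; three independent experiments.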

[3] = tested on: Huh-7; assay: Induction of cell death in human HuH7 cells at 2.5 to 40 uM incubated for 72 hrs by SRB assay; how it was run: as §1
[4] = tested on: MCF7; assay: Induction of cell death in human MCF7 cells at 2.5 to 40 uM incubated for 72 hrs by SRB assay; how it was run: as §1
[5] = tested on: T47D; assay: Cytotoxicity against human T47D cells incubated for 72 hrs by SRB assay
How it was run: (§2)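 Cells grown in DMEM with 10% FCS, 2 mM L-glutamine, NEAA and antibiotics at 37 °C, 5% CO2, then seeded at 1000–5000 cells/well and grown 24 h. Compounds were added from DMSO for 72 h, following NCI guidelines. Cells were fixed in cold 10% TCA for 1 h at 4 °C and stained with 0.4% SRB in 1% acetic acid for 10 min. Bound dye was dissolved in 10 mM Tris and absorbance read at 515 nm.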

[6] = tested on: HepG2; assay: Cytotoxicity against human HepG2 cells incubated for 72 hrs by SRB assay; details: HepG2, 72 h; how it was run: as §2
[7] = tested on: CAMA-1; assay: Cytotoxicity against human CAMA1 cells incubated for 72 hrs by SRB assay; details: CAMA-1, 72 h; how it was run: as §2
[8] = Cytotoxicity against human FOCUS cells incubated for 72 hrs by SRB assay; how it was run: as §2
[9] = tested on: MFE-296; assay: Cytotoxicity against human MFE296 cells incubated for 72 hrs by SRB assay; details: MFE-296, 72 h; how it was run: as §2
[10] = Cytotoxicity against human MV cells incubated for 72 hrs by SRB assay; how it was run: as §2
[11] = tested on: BT-20; assay: Cytotoxicity against human BT20 cells incubated for 72 hrs by SRB assay; details: BT-20, 72 h; how it was run: as §2
[12] = tested on: HCT-116; assay: Cytotoxicity against human HCT116 cells incubated for 72 hrs by SRB assay; details: HCT-116, 72 h; how it was run: as §2
[13] = tested on: Huh-7; assay: Cytotoxicity against human HuH7 cells incubated for 72 hrs by SRB assay; details: Huh-7, 72 h; how it was run: as §2
[14] = tested on: MCF7; assay: Cytotoxicity against human MCF7 cells incubated for 72 hrs by SRB assay; details: MCF7, 72 h; how it was run: as §2

Compound | growth inhibition (GI) [1] | also measured
CC(C)(C)C(=O)N(CC(=O)O)C[C@@H]1CSC(c2ccccc2)N1C(=O)c1ccccc1 (stereo not given in full) | inactive | 
CCCCCCCCCCC(=O)N(CC(=O)O)C[C@@H]1CSC(c2ccccc2)N1C(=O)c1ccccc1 (stereo not given in full) | inactive | 
CCOC(=O)Cn1cc(C(=O)N2C(c3ccccc3)SC[C@H]2C(=O)OCC)nn1 (stereo not given in full) | inactive | 
O=C(c1c(F)c(F)c(F)c(F)c1F)N(CCc1ccsc1)C[C@@H]1CSC(c2ccccc2)N1C(=O)c1ccccc1 (stereo not given in full) | inactive | 
CC(C)(C)C(=O)N(CCc1ccsc1)C[C@@H]1CSC(c2ccccc2)N1C(=O)c1ccccc1 (stereo not given in full) | inactive | Activity [2]: inactive; Activity [3]: inactive; Activity [4]: inactive
O=c1[nH]cc(F)c(=O)[nH]1 [FLUOROURACIL] |  | IC50 [5]: 8910 nM; IC50 [6]: 5700 nM; IC50 [7]: 1280 nM; IC50 [8]: 7690 nM; IC50 [9]: 30700 nM; IC50 [10]: 9970 nM; IC50 [11]: 47300 nM; IC50 [12]: 18700 nM
CCCCCCCCCCCCNC(=O)[C@@H]1CSC(c2ccccc2)N1C(=O)Cn1cc(C)c(=O)[nH]c1=O (stereo not given in full) | inactive | 
Cc1cn(CC(=O)N2C(c3ccccc3)SC[C@H]2C(=O)NCc2ccccc2)c(=O)[nH]c1=O (stereo not given in full) | inactive | 
CCOC(=O)[C@@H]1CSC(c2ccccc2)N1C(=O)c1cn(CCc2ccc(F)cc2)nn1 (stereo not given in full) | inactive | 
CCCCCCC(=O)N(CC(=O)O)C[C@@H]1CSC(c2ccccc2)N1C(=O)c1ccccc1 (stereo not given in full) | inactive | 
CCOC(=O)[C@@H]1CSC(c2ccccc2)N1C(=O)c1cn(CC(O)CO)nn1 (stereo not given in full) | inactive | 
CCOC(=O)[C@@H]1CSC(c2ccccc2)N1C(=O)c1cn(CCCNC(=O)C(F)(F)F)nn1 (stereo not given in full) | inactive | 
CCCCCCC(C)NC(=O)[C@@H]1CSC(c2ccccc2)N1C(=O)Cn1cc(C)c(=O)[nH]c1=O (stereo not given in full) | inactive | 
CCOC(=O)[C@@H]1CSC(c2ccccc2)N1C(=O)c1cn(CCc2ccsc2)nn1 (stereo not given in full) | inactive | Activity [2]: inactive; Activity [3]: inactive; Activity [4]: inactive
COC(=O)CN(C[C@@H]1CSC(c2ccccc2)N1C(=O)c1ccccc1)C(=O)C(C)(C)C (stereo not given in full) | inactive | 
COC(=O)CN(C[C@@H]1CSC(c2ccccc2)N1C(=O)c1ccccc1)C(=O)c1c(F)c(F)c(F)c(F)c1F (stereo not given in full) | inactive | 
CCOC(=O)[C@@H]1CSC(c2ccccc2)N1C(=O)c1cn(Cc2ccccc2)nn1 (stereo not given in full) | inactive | 
Cc1cn(CC(=O)N2C(c3ccccc3)SC[C@H]2C(=O)NCCc2ccccc2)c(=O)[nH]c1=O (stereo not given in full) | inactive | 
Cc1cn(CC(=O)N2C(c3ccccc3)SC[C@H]2C(=O)NC(C)C)c(=O)[nH]c1=O (stereo not given in full) | inactive | 
CCOC(=O)[C@@H]1CSC(c2ccccc2)N1C(=O)c1cn(CCc2ccccc2)nn1 (stereo not given in full) | inactive | 
CCCCCCC(=O)N(CCc1ccsc1)C[C@@H]1CSC(c2ccccc2)N1C(=O)c1ccccc1 (stereo not given in full) | inactive | 
CCOC(=O)[C@@H]1CSC(c2ccccc2)N1C(=O)c1cn(CCCCCCO)nn1 (stereo not given in full) | inactive | 
CCCCCCC(=O)N(CC(=O)OC)C[C@@H]1CSC(c2ccccc2)N1C(=O)c1ccccc1 (stereo not given in full) | inactive | 
CCOC(=O)[C@@H]1CSC(c2ccccc2)N1C(=O)c1cn(CC2OCOC2(C)C)nn1 (stereo not given in full) | inactive | 
CCOC(=O)[C@@H]1CSC(c2ccccc2)N1C(=O)c1cn(CC(=O)OCc2ccccc2)nn1 (stereo not given in full) | inactive | 
CCCCCCCCCCC(=O)N(CC(=O)OC)C[C@@H]1CSC(c2ccccc2)N1C(=O)c1ccccc1 (stereo not given in full) | inactive | 
CCCCCCCCCCC(=O)N(CCc1ccsc1)C[C@@H]1CSC(c2ccccc2)N1C(=O)c1ccccc1 (stereo not given in full) | inactive | 
CC[C@@]1(O)C(=O)OCc2c1cc1n(c2=O)Cc2cc3ccccc3nc2-1 [CAMPTOTHECIN] |  | IC50 [13]: 150 nM; IC50 [5]: < 1000 nM; IC50 [6]: 10 nM; IC50 [7]: 70 nM; IC50 [8]: < 1000 nM; IC50 [14]: < 1000 nM; IC50 [9]: < 1000 nM; IC50 [10]: < 1000 nM; IC50 [11]: 70 nM; IC50 [12]: < 1000 nM
Cc1cn(CC(=O)N2C(c3ccccc3)SC[C@H]2C(=O)NC(C)(C)C)c(=O)[nH]c1=O (stereo not given in full) | inactive | Activity [2]: inactive; Activity [3]: inactive; Activity [4]: inactive
O=C(O)CN(C[C@@H]1CSC(c2ccccc2)N1C(=O)c1ccccc1)C(=O)c1c(F)c(F)c(F)c(F)c1F (stereo not given in full) | inactive | 
